This note sets out measurements from ChEMBL document CHEMBL2146434, “Synthesis and biological evaluation of new amino acid and dipeptide derivatives of neocryptolepine as anticancer agents” (J Med Chem, 2012).

Where only a bound is given, the exact number is not on record here.

One series deals with MCF7. As to the kind of experiment: Cytotoxicity against human MCF7 cells after 72 hrs by SRB assay. Format: functional, cell-based. To be noted: MCF7, 72 h. The procedure, abridged: (§1)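 IC50 is the compound concentration giving 50% inhibition of cell proliferation. It was determined on normal mouse BALB/3T3 fibroblasts and on human A549, MCF-7 and LoVo cancer lines, with doxorubicin hydrochloride and DiMIQ as reference compounds.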

The next series deals with LoVo. As to the kind of experiment: Cytotoxicity against human LoVo cells after 72 hrs by SRB assay. The series is classed as functional, cell-based. The procedure, abridged: as §1
Series [1] deals with Lewis lung carcinoma cell line. As to the kind of experiment: Antineoplastic activity against mouse LLC cells xenografted in C57BL/6 mouse assessed as tumor growth inhibition at 25 mg/kg/day, ip administered on day 10 to day 14 of tumor implantation measured on day 19. Format: functional. To be noted: route intraperitoneal, read-out: TGI. The procedure, abridged:
(§2)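 Mice bore Lewis lung carcinoma (LLC) inoculated subcutaneously and received test agents intraperitoneally at 15–50 mg kg⁻¹ day⁻¹ from day 9 or day 10. A single 100 mg/kg cyclophosphamide dose was the cytostatic control. Tumor growth was followed as the group median, and TGI% was calculated from medians versus untreated controls. Significance was tested by nonparametric Kruskal–Wallis multiple comparison, p < 0.05.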

Series [2] relates to Lewis lung carcinoma cell line. As to the kind of experiment: Antineoplastic activity against mouse LLC cells xenografted in C57BL/6 mouse assessed as tumor growth inhibition at 25 mg/kg/day, ip administered on day 10 to day 14 of tumor implantation measured on day 12. Format: functional. To be noted: route intraperitoneal, read-out: TGI. The procedure, abridged:
as §2

Series [3] relates to Lewis lung carcinoma cell line. As to the kind of experiment: Antineoplastic activity against mouse LLC cells xenografted in C57BL/6 mouse assessed as tumor growth inhibition at 25 mg/kg/day, ip administered on day 10 to day 14 of tumor implantation measured on day 14. The series is classed as functional. To be noted: route intraperitoneal, read-out: TGI. The procedure, abridged:
as §2

Series [4] deals with Lewis lung carcinoma cell line. As to the kind of experiment: Antineoplastic activity against mouse LLC cells xenografted in C57BL/6 mouse assessed as tumor growth inhibition at 25 mg/kg/day, ip administered on day 10 to day 14 of tumor implantation measured on day 17. Format: functional. To be noted: route intraperitoneal, read-out: TGI. The procedure, abridged: as §2
Series [5] is described as follows: Octanol-water partition coefficient, log P of the compound in citric buffer at pH 2.5 by spectrophotometric analysis. The series is classed as physicochemical. The procedure, abridged:
(§3)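 Octanol–water partitioning, with log P defined as log(C_octanol/C_water). Compound in the aqueous phase was measured spectrophotometrically, and octanol content was obtained by subtracting the supernatant concentration from the total. Values are the mean of two independent experiments, each run in triplicate.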

A short description of series [6]: Dissociation constant, pKa of the compound in PBS buffer at 5 uM at pH 2 to 10 by UV-spectrophotometric analysis. The series is classed as physicochemical. The procedure, abridged: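 UV spectrophotometric titration at a final compound concentration of 5 μM. At this concentration the absorbance–concentration relationship stayed linear. pKa was read from spectral changes across pH.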

The subject of series [7] is Mus musculus. As to the kind of experiment: Toxicity in C57BL/6 mouse xenografted with mouse LLC cells at 25 to 50 mg/kg/day, ip administered on day 9 to day 13 of tumor implantation. The series is classed as organism-based. Also noted: route intraperitoneal. To be noted: in vivo. The procedure, abridged: (§4)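 Mouse Lewis lung carcinoma (LLC) cells inoculated sc into mice. Daily dosing from day 9: 15 mg kg⁻¹ day⁻¹ through day 13 or 30 mg kg⁻¹ day⁻¹ through day 12; 25 or 50 mg kg⁻¹ day⁻¹ through day 13. Route is given as ip in tables and text but sc in figure legends. Body weight monitored for loss alongside tumor growth. Single 100 mg/kg cyclophosphamide dose as cytostatic control.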

The nature of series [8]: Octanol-water partition coefficient, log P of the compound in PBS buffer at pH 7.4 by spectrophotometric analysis. The series is classed as physicochemical. The procedure, abridged: as §3
For series [9], the system named is Mus musculus. As to the kind of experiment: Toxicity in C57BL/6 mouse xenografted with mouse LLC cells assessed as body weight loss at 25 mg/kg/day, sc administered on day 9 to day 13 of tumor implantation. To be noted: in vivo. On the set-up: route subcutaneous. The series is classed as organism-based. The procedure, abridged: (§5)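 Body weight was tracked in C57BL/6 mice bearing subcutaneously inoculated LLC during therapy given daily from day 9 to day 13. A single 100 mg/kg dose of cyclophosphamide served as the cytostatic control group.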

Series [10] concerns Lewis lung carcinoma cell line. As to the kind of experiment: Antineoplastic activity against mouse LLC cells xenografted in C57BL/6 mouse assessed as tumor growth inhibition at 50 mg/kg/day, ip administered on day 10 to day 14 of tumor implantation measured on day 12. Format: functional. To be noted: route intraperitoneal, read-out: TGI. The procedure, abridged: as §2
Series [11] relates to Lewis lung carcinoma cell line. As to the kind of experiment: Antineoplastic activity against mouse LLC cells xenografted in C57BL/6 mouse assessed as tumor growth inhibition at 50 mg/kg/day, ip administered on day 10 to day 14 of tumor implantation measured on day 24. Format: functional. To be noted: route intraperitoneal, read-out: TGI. The procedure, abridged: as §2
Series [12] has as its system Mus musculus. As to the kind of experiment: Toxicity in C57BL/6 mouse xenografted with mouse LLC cells assessed as body weight loss at 50 mg/kg/day, sc administered on day 9 to day 13 of tumor implantation. Format: organism-based. On the set-up: route subcutaneous. To be noted: in vivo. The procedure, abridged:
as §4

The test system of series [13] is Lewis lung carcinoma cell line. As to the kind of experiment: Antineoplastic activity against mouse LLC cells xenografted in C57BL/6 mouse assessed as tumor growth inhibition at 50 mg/kg/day, ip administered on day 10 to day 14 of tumor implantation measured on day 14. Format: functional. To be noted: route intraperitoneal, read-out: TGI. The procedure, abridged: as §2

The subject of series [14] is Lewis lung carcinoma cell line. As to the kind of experiment: Antineoplastic activity against mouse LLC cells xenografted in C57BL/6 mouse assessed as tumor growth inhibition at 50 mg/kg/day, ip administered on day 10 to day 14 of tumor implantation measured on day 21. Format: functional. To be noted: route intraperitoneal, read-out: TGI. The procedure, abridged:
as §2

Series [15] concerns Mus musculus. As to the kind of experiment: Toxicity in C57BL/6 mouse xenografted with mouse LLC cells assessed as body weight loss at 30 mg/kg/day, sc administered on day 9 to day 12 of tumor implantation. The series is classed as organism-based. On the set-up: route subcutaneous. To be noted: in vivo. The procedure, abridged: as §4
Series [16] can be described thus: Solubility of the compound in water. Format: physicochemical. To be noted: buffer.
In series [17] the test system is Mus musculus. As to the kind of experiment: Toxicity in C57BL/6 mouse xenografted with mouse LLC cells assessed as body weight loss at 30 mg/kg/day, ip administered on day 9 to day 12 of tumor implantation. Format: organism-based. Also noted: route intraperitoneal. To be noted: in vivo. The procedure, abridged:
as §4

In series [18] the test system is Lewis lung carcinoma cell line. As to the kind of experiment: Antineoplastic activity against mouse LLC cells xenografted in C57BL/6 mouse assessed as tumor growth inhibition at 25 mg/kg/day, ip administered on day 10 to day 14 of tumor implantation measured on day 24. The series is classed as functional. To be noted: route intraperitoneal, read-out: TGI. The procedure, abridged: as §2

Series [19] is described as follows: Toxicity in human erythrocytes assessed as hemolysis at 0.3 mM after 30 mins by spectrophotometric analysis. To be noted: read-out: Activity. Format: cell-based, Erythrocyte. The procedure, abridged:
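Human erythrocyte suspension under isotonic conditions (pH 7.4, hematocrit 50%). Compound added across a concentration series and incubated 30 min at 37 °C before hemolysis was scored. Mean ± SD of three individual determinations. Statistics by Mann–Whitney U test, p < 0.05.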

The subject of another series is A549. As to the kind of experiment: Cytotoxicity against human A549 cells after 72 hrs by SRB assay. To be noted: A549, 72 h. The series is classed as functional, cell-based. The procedure, abridged:
as §1

The subject of series [20] is Lewis lung carcinoma cell line. As to the kind of experiment: Antineoplastic activity against mouse LLC cells xenografted in C57BL/6 mouse assessed as tumor growth inhibition at 50 mg/kg/day, ip administered on day 10 to day 14 of tumor implantation measured on day 19. To be noted: route intraperitoneal, read-out: TGI. Format: functional. The procedure, abridged:
as §2

Series [21] has as its system Mus musculus. As to the kind of experiment: Toxicity in C57BL/6 mouse xenografted with mouse LLC cells assessed as body weight loss at 15 mg/kg/day, sc administered on day 9 to day 13 of tumor implantation. Also noted: route subcutaneous. The series is classed as organism-based. To be noted: in vivo. The procedure, abridged: as §5
Series [22] deals with Mus musculus. As to the kind of experiment: Toxicity in C57BL/6 mouse xenografted with mouse LLC cells assessed as body weight loss at 15 mg/kg/day, ip administered on day 9 to day 13 of tumor implantation. On the set-up: route intraperitoneal. To be noted: in vivo. Format: organism-based. The procedure, abridged:
as §5

For series [23], the system named is Lewis lung carcinoma cell line. As to the kind of experiment: Antineoplastic activity against mouse LLC cells xenografted in C57BL/6 mouse assessed as tumor growth inhibition at 50 mg/kg/day, ip administered on day 10 to day 14 of tumor implantation measured on day 17. The series is classed as functional. To be noted: route intraperitoneal, read-out: TGI. The procedure, abridged: as §2

For a further series, the system named is KB. As to the kind of experiment: Cytotoxicity against human KB cells after 72 hrs by SRB assay. Format: functional, cell-based.
Series [24] deals with Lewis lung carcinoma cell line. As to the kind of experiment: Antineoplastic activity against mouse LLC cells xenografted in C57BL/6 mouse assessed as tumor growth inhibition at 25 mg/kg/day, ip administered on day 10 to day 14 of tumor implantation measured on day 21. Format: functional. To be noted: route intraperitoneal, read-out: TGI. The procedure, abridged:
as §2

A short description of series [25]: Octanol-water partition coefficient, log P of the compound at pH 2.2. Format: physicochemical.
Series [26] can be described thus: Octanol-water partition coefficient, log P of the compound at pH 5. The series is classed as physicochemical.

With `Cc1c2c3cc(NC(=O)CNC(=O)[C@@H]4CCCN4)ccc3nc-2n(C)c2ccccc12.Cl.Cl`, the half-maximal inhibitory concentration (IC50) was found to be 1.43 µM in the series on MCF7, 0.98 µM with LoVo, 1.15 µM in the series on A549 and 3.73 µM with KB. Also, the inhibition in vivo at 25 mg/kg/day was determined as 3.1% in series [1]; 12.9% in series [2]; 11.6% in [3]; 0% in series [4]; 0% in series [18]; 0% in [24]. The log partition coefficient (logP) in [5] is on record as -1.9. The compound further gave a pKa at 5 µM in [6] of 7.3. Also, the Activity entry is “Non-toxic” in the series on Mus musculus [7]; “<= 15%” in the series on Mus musculus [9]; “<= 15%” in the series on Mus musculus [12]; “<= 15%” with Mus musculus [15]; “<= 15%” in the series on Mus musculus [17]; “<= 15%” in the series with Mus musculus [21]. Moreover, the Activity entry with Mus musculus [22] was “<= 15%”. Besides, the logD in series [8] was -0.1. Also, the inhibition in vivo at 50 mg/kg/day amounted to 16.3% in series [10]; 8.19% in series [11]; 36.5% in series [13]; 32.5% in series [14]; 33.1% in [20]; 18.5% in series [23]. In addition, the solubility entry in series [16] is “soluble”. The hemolysis at 0.5 h, 300 µM in series [19] was 9.97%.

As for `Cc1c2c3ccccc3nc-2n(C)c2ccccc12`, the half-inhibitory concentration (IC50) in the series on LoVo stood at 0.2 µM. The logP is given as -1 in series [25] and 2 in series [26].
